Hits are enriched below; roughly 3.7% of the tested compounds scored in any of these assays.
Dynein cargo inh: dynein cargo transport inhibition. AID 1381. 3617.4 mouse cells, GR-EGFP nuclear translocation imaging; test concentration mostly 20 µM; stimulated with dexamethasone, 1 µM; stronger effect = lower value. z-score, hits read low. 220,000 tested, 0.47% active;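 active = plate z-score of nuclear minus cytoplasmic receptor signal below a set negative limit, without overly bright fluorescence or cell loss, cut at about -3.5 in these data, passing the limit was not always enough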;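 also: z-score of nuclear minus cytoplasmic ring GR-EGFP intensity difference per well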
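Buffer or medium: tet-free, stripped-serum medium; Also added: dexamethasone, 1.0 µM final; Technique: high-content fluorescence imaging after fixation; Times: 48 h induction, 1 h compound, 30 min dex at 37 °C; Read-out: per-cell GR-EGFP intensity, nucleus versus surrounding cytoplasmic ring, well-averaged.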
UPR CHOP act: activators of apoptotic arm of unfolded protein response (CHOP); CHO-CHOP luciferase reporter, UPR activation, luminescence; percent of tunicamycin response over DMSO baseline; activation, % at 10 µM; 330,000 tested, 0.34% active; AID 449763;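 active = at 10 µM dose, activation of 40% or more, normalized to positive control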;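 also: 100% = tunicamycin at 10 µg/mL and 0% = DMSO alone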
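Assay system: CHO-CHOP cells, stable luciferase reporter of PERK-eIF2a-CHOP signalling / Buffer or medium: F12 plus 10% serum / Compound dosing: one dose, 10 µM in 0.5% DMSO / Times: 6 h compound treatment, 37 °C / Technique: luciferase luminescence / Read-out: % reporter activation, DMSO baseline versus tunicamycin full activation / Benchmarks: tunicamycin and DMSO controls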
UPR XBP1 act: adaptive UPR (XBP1) activation; 330,000 tested, 0.33% active; CHO-XBP1 luciferase reporter, IRE1-XBP1 UPR activation, luminescence; percent of tunicamycin response, DMSO as zero; activation, % at 20 µM;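 active = versus positive control, 20 µM dose yields 30% or more activation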;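 also: 100% = tunicamycin at 10 µg/mL and 0% = DMSO only wells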
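Material: CHO-XBP1 cells stably carrying IRE1-XBP1-driven luciferase reporter / Amount: 1000 cells per well / Compound: 20 µM, 1% DMSO / Times: 6 h treatment, 37 °C / Detection: luciferase luminescence / Measure: % activation of reporter signal versus tunicamycin and DMSO controls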
Mdm2 ligase inh: Mdm2 E3 ligase (human) inhibition; signal enhancement, % at 5 µM; AID 1230; 210,000 tested, 0.11% active; cell-based MDM2 ubiquitination luciferase reporter, 2 h; 0 = plate control, 100 = twice control, blank-subtracted; Q00987;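 active = signal enhancement of 30% or more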;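 also: luminescence tracks abundance of the self-degrading MDM2-luciferase fusion protein; higher signal means inhibition of MDM2 E3 ligase activity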
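Timing – 2 h compound exposure at 37 °C · Assay system – mammalian cells stably expressing self-ubiquitinating, self-degrading MDM2 E3–luciferase fusion · Amount – 2000 cells seeded into each well · Measure – % luminescence enhancement versus blank-corrected plate control mean · Measured by – SteadyLite luminescence, 15 min reagent step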
Beta2AR agonist: human beta-2 adrenergic receptor agonism by FAP; P07550; response, % (test concentration not listed); 340,000 tested, 0.43% active; Am2.2-beta2AR cells, FAP receptor internalization, flow cytometry;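 active = response above a set limit, near 3 SD of response in nonfluorescent compounds, cut at about 42% in these data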
Mdm2 MdmX PPI: inhibitors of human Mdm2/MdmX interaction; SaOS-2 split-luciferase Mdm2/MdmX complementation, luminescence; inhibition, % at 8 µM; 330,000 tested, 3% active; AID 485346;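 active = inhibition of at least 50% at 8 µM in the primary screen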
Mdm2-MdmX conf: confirmation of human Mdm2/MdmX interaction inhibitors; AID 489028; shares compounds with Mdm2 MdmX PPI; 10,000 tested, 55% active; Mdm2-MdmX binding, luminescent assay; inhibition, % at 8 µM; in the data active = inhibition above about 40%
Full FLuc ctr: inhibits full-length luciferase, flagging false Mdm2/MdmX hits | shares compounds with Mdm2 MdmX PPI | SaOS-2 full-length luciferase counterscreen, luminescence | inhibition, % at 8 µM | 6,200 tested, 77% active;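 active = mean inhibition at 8 µM reaching about 37%, which flags the compound as non-specific, limit read from the data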;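 also: p53-null SaOS-2 cells with luciferase driven by a doxycycline-inducible promoter; compound on cells about two nights before reading with doxycycline added after day one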
Starred values were filed as active, the others as inactive; · = no result given; + = active, no number.

SMILES | Dynein cargo inh | UPR CHOP act | UPR XBP1 act | Mdm2 ligase inh | Beta2AR agonist | Mdm2 MdmX PPI | Mdm2-MdmX conf | Full FLuc ctr
Cn1c(=O)oc2cc(S(=O)(=O)N3CCCC(C(=O)Nc4ccccn4)C3)ccc21 (stereo unspecified) | -0.25 | -2 | -1 | -4 | -19 | 18 | · | ·
CCc1ccc(N(CC(=O)Nc2nc3ccc(C)cc3s2)S(=O)(=O)c2c(C)noc2C)cc1 | -1.2 | 1 | 5 | -12 | 7 | 60* | 12 | ·
Cc1ccc2c(c1)CCCN2S(=O)(=O)c1cccc(C(=O)Nc2ccccc2C(=O)O)c1 | · | -1 | -2 | · | 7 | 54* | 60* | 58*
O=C(NCCc1ccccc1F)c1cccc2cccnc12 | · | 5 | 3 | · | -1 | -15 | · | ·
COc1ccc(-n2cc(-c3ccccc3)c3c(N4CCOCC4)ncnc32)cc1 | 0.31 | -2 | 8 | -6 | 26 | 74* | 62* | 80*
O=C(NCCN1CCN(S(=O)(=O)c2ccc([N+](=O)[O-])cc2)CC1)C(=O)Nc1ccccc1 | -0.57 | 8 | 2 | -17 | -2 | 71* | 15 | ·
Cc1ccc(CCC(=O)Nc2ccccc2C(=O)O)o1 | · | 5 | -3 | · | -2 | -31 | · | ·
CCN(CC)c1ccc(/C=N/NC(=O)CCC(=O)NCc2ccccc2)c(O)c1 | -0.033 | -1 | -5 | -10 | 17 | 71* | 76* | 34
CC(NC(=O)Cc1ccsc1)c1ccc(Cl)cc1Cl (stereo unspecified) | · | 2 | 2 | · | -10 | 26 | · | ·
O=C(c1ccc2c(c1)OCCO2)N1CCCC(CNS(=O)(=O)c2cccs2)C1 (stereo unspecified) | 3 | 0 | -1 | -13 | -6 | 11 | · | ·
COc1ccc(CCNC(=O)c2cc3c(=O)n4ccccc4nc3n(C3CCCCC3)c2=N)cc1OC | · | 0 | 3 | · | 9 | 58* | 26 | ·
OCCCNCc1ccc(N(c2ccccc2)c2ccccc2)cc1 | · | 1 | -4 | · | 10 | 29 | · | ·
CCCCn1c(CN2CCN(c3cccc(Cl)c3)CC2)nc2c1c(=O)[nH]c(=O)n2C | -0.47 | -3 | 1 | 3 | -10 | 53* | 62* | 57*
CCOC(=O)c1c(NC(=O)CSc2nnc(-c3c[nH]c4ccccc34)n2C)sc2c1CCCC2 | -0.71 | -1 | 0 | · | 21 | 61* | 15 | ·
Cc1cc(OCC(=O)N2CCC(C(N)=O)CC2)c2c(C)cc(=O)oc2c1 | · | -1 | 1 | · | 12 | -11 | · | ·
Cc1cccc(CC(Cc2nc3ccccc3[nH]2)c2nc3ccccc3[nH]2)c1 (stereo unspecified) | 0.89 | 2 | -4 | -7 | 16 | 75* | 4 | ·
Cn1ncc2c(Nc3cccc(Cl)c3)nc(Nc3cccc(Cl)c3)nc21 | 1.8 | 3 | 5 | -13 | 7 | 50* | 20 | ·
O=C(Nc1ncc([N+](=O)[O-])s1)c1ccc2c(c1)OCO2 | · | -7 | -14 | · | 16 | 75* | 69* | 64*
Cc1cc(C)nc(NC(=NCCc2c[nH]c3ccccc23)NC(=O)Nc2ccc(Cl)c(Cl)c2)n1 | -0.1 | 0 | -3 | 0 | -4 | 34 | · | ·
CCN1C[C@@H]2[C@@H]3C(=O)N(Cc4ccccc4)C(=O)[C@@H]3[C@](CC)(C(=O)OC)N2C1=NC | · | 3 | 1 | · | -8 | 12 | · | ·
CCOC(=O)N1CCN(S(=O)(=O)c2cc(-c3nn4c(C)nnc4c4ccccc34)ccc2C)CC1 | -0.079 | -3 | -1 | 3 | -2 | 59* | 6 | ·
CCNc1nc(NC(C)C)nc(Oc2ccc(OCCOc3ccccc3)nn2)n1 | -0.39 | -1 | -2 | -16 | -10 | 51* | 11 | ·
CC(C)(C)C(=O)/C=c1\[nH]c(=O)/c(=C\c2ccc(F)cc2)s1 | -0.049 | 3 | -2 | -10 | 3 | -23 | · | ·
C#CCOCCOCCOCCNc1nc(N2CCOCC2)nc(N2CCN(C(=O)Cn3cc(CCCCN)nn3)CC2)n1 | · | · | · | · | -8 | · | · | ·
CCOc1ccc(S(=O)(=O)N2CCN(Cc3ccco3)CC2)cc1 | · | 1 | -8 | · | -6 | 17 | · | ·
SMILES | Dynein cargo inh | UPR CHOP act | UPR XBP1 act | Mdm2 ligase inh | Beta2AR agonist | Mdm2 MdmX PPI | Mdm2-MdmX conf | Full FLuc ctr
COc1cc(/C=C/C(=O)OCC(=O)c2ccc3c(c2)NC(=O)CO3)ccc1OC(F)F | · | -1 | 0 | · | 3 | -20 | · | ·
CN(CC(=O)Nc1ccc(Cl)c(C(F)(F)F)c1)C(=O)CCc1nc2ccccc2c(=O)[nH]1 | · | -1 | 2 | · | -270 | 54* | 24 | ·
Cc1cccc(N2CCN(C(=O)c3cc(S(=O)(=O)N4CCCC4)cn3C)CC2)c1C | · | -2 | -1 | · | 8 | 55* | 58* | 49*
COc1ccc(C)cc1-n1nnnc1SCC(=O)NC1CCS(=O)(=O)C1 (stereo unspecified) | · | 2 | 0 | · | -7 | 4 | · | ·
CCCCn1c(N)c(N(CC(C)C)C(=O)C2CCCO2)c(=O)[nH]c1=O (stereo unspecified) | · | 1 | 0 | · | -4 | -5 | · | ·
Clc1ccc2nc(-c3ccc4c(c3)OCO4)cn2c1 | 0.0077 | -7 | -4 | -79 | -3 | -5 | · | ·
Fc1ccc(Oc2nc(-c3ccccn3)nc3ccccc23)cc1 | -1.1 | 24 | 13 | -7 | -21 | 57* | 5 | ·
O=C1/C(=C/c2ccccc2Cl)SC(=S)N1CCCC(=O)N(CCO)c1ccccc1 | · | -1 | -5 | · | -1 | 98* | 15 | ·
CS(=O)(=O)c1cccc(C(=O)OCC(=O)Nc2ccc3c(c2)OCO3)c1 | · | -1 | -3 | · | 0 | 10 | · | ·
COc1cc(C[C@@H](C)[C@@H](C)Cc2ccc(O)c(OC)c2)ccc1O | · | 1 | 3 | · | 13 | 40 | · | ·
Cc1cccc2cc(C#N)c(SCc3nnc(-c4ccccc4[N+](=O)[O-])o3)nc12 | -0.044 | 0 | 3 | -7 | -10 | 59* | 17 | ·
CCN(CC)c1ccc2nc3ccc(N)cc3[n+](-c3ccccc3)c2c1 | · | 16 | -4 | · | 16 | 92* | 93* | 24
COCCn1c(SCc2nc3ccccc3c(=O)[nH]2)nc2ccccc2c1=O | 1.5 | -1 | -2 | -9 | -2 | 24 | · | ·
O=C(CN1C(=O)NC2(CCCC2)C1=O)N1CCN(S(=O)(=O)c2cccc(C(F)(F)F)c2)CC1 | · | 0 | -4 | · | -1 | -18 | · | ·
